Results: ChEMBL document CHEMBL5252671, “Design, synthesis and evaluation of the anti-breast cancer activity of 1,3-oxazolo[4,5-d]pyrimidine and 1,3-oxazolo[5,4-d]pyrimidine derivatives” (2023)

Experiments:
Assay type in all cases: functional
[1] = tested on: MCF7; experiment: Antiproliferative activity against human MCF7 cells assessed as inhibition of cell growth at 1 X 10^-5 M measured for 48 hrs by sulforhodamine B assay relative to control; settings: MCF7, 48 h, dose 1 10^-5M
In short: (§1)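 NCI one-dose screen. Cells were seeded at 5000-40000/well in RPMI 1640 with 5% FBS and 2 mM L-glutamine and preincubated 24 h at 37 °C in 5% CO2. Compound was added at 10⁻⁵ M for 48 h. Cells were then fixed with 10% TCA, stained with sulforhodamine B, washed with 1% acetic acid, solubilized in 10 mM Tris and read as OD at 510 nm.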

[2] = tested on: MDA-MB-231; experiment: Antiproliferative activity against human MDA-MB-231 cells assessed as inhibition of cell growth at 1 X 10^-5 M measured for 48 hrs by sulforhodamine B assay relative to control; settings: MDA-MB-231, 48 h, dose 1 10^-5M; in short: as §1
[3] = tested on: Hs-578T; experiment: Antiproliferative activity against human Hs-578T cells assessed as inhibition of cell growth at 1 X 10^-5 M measured for 48 hrs by sulforhodamine B assay relative to control; settings: dose 1 10^-5M; in short: as §1
[4] = tested on: BT-549; experiment: Antiproliferative activity against human BT-549 cells assessed as inhibition of cell growth at 1 X 10^-5 M measured for 48 hrs by sulforhodamine B assay relative to control; settings: BT-549, 48 h, dose 1 10^-5M; in short: as §1
[5] = tested on: T47D; experiment: Antiproliferative activity against human T47D cells assessed as inhibition of cell growth at 1 X 10^-5 M measured for 48 hrs by sulforhodamine B assay relative to control; settings: dose 1 10^-5M; in short: as §1
[6] = tested on: MDA-MB-468; experiment: Antiproliferative activity against human MDA-MB-468 cells assessed as inhibition of cell growth at 1 X 10^-5 M measured for 48 hrs by sulforhodamine B assay relative to control; settings: MDA-MB-468, 48 h, dose 1 10^-5M; in short: as §1
[7] = tested on: MCF7; experiment: Anticancer activity against human MCF7 cells measured at 48 hrs
In short: (§2)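 NCI DTP five-dose screen on the breast subpanel: compound at 0.01, 0.1, 1, 10 and 100 μM for 48 h. Cell density read by sulforhodamine B (protein content). GI50, TGI and LC50 were derived from the T, T0 and C optical densities using the NCI formulas.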

[8] = tested on: MDA-MB-231; experiment: Anticancer activity against human MDA-MB-231 cells measured at 48 hrs; in short: as §2
[9] = tested on: Hs-578T; experiment: Anticancer activity against human Hs-578T cells measured at 48 hrs; in short: as §2
[10] = tested on: BT-549; experiment: Anticancer activity against human BT-549 cells measured at 48 hrs; in short: as §2
[11] = tested on: T47D; experiment: Anticancer activity against human T47D cells measured at 48 hrs; settings: for CC50: read-out: LC50 (the source's name); in short: as §2
[12] = tested on: MDA-MB-468; experiment: Anticancer activity against human MDA-MB-468 cells measured at 48 hrs; in short: as §2

Row | SMILES | inhibition at 10 µM [1] [%] | inhibition at 10 µM [2] [%] | inhibition at 10 µM [3] [%] | inhibition at 10 µM [4] [%] | inhibition at 10 µM [5] [%] | inhibition at 10 µM [6] [%] | GI50 [7] [µM] | LC50 (concentration giving 50% net cell kill) [7] [µM] | TGI [7] [µM] | GI50 [8] [µM] | LC50 (concentration killing 50% of starting cells) [8] [µM] | TGI [8] [µM] | GI50 [9] [µM] | TGI [9] [µM] | GI50 [10] [µM] | TGI [10] [µM] | GI50 [11] [µM] | TGI [11] [µM] | GI50 [12] [µM] | LC50 (concentration giving 50% net cell kill) [12] [µM] | also measured
1 | c1ccc(-c2nc(N3CCCNCC3)c3nc(-c4ccccc4)oc3n2)cc1 | 167 | 103 | 16 | 5 | 53 | 153 | 1.67 | 6.67 | 3.34 | 1.72 | 5.99 | 3.21 | 1.86 | 3.94 | 1.78 | 3.29 | 1.78 | 3.64 | 1.72 | 6.57 | LC50 (50% lethal concentration) [9]: 8.34 µM; CC50 [11]: 7.42 µM; TGI [12]: 3.37 µM
2 | Cc1ccc(-c2nc(N3CCCNCC3)c3oc(-c4ccccc4)nc3n2)cc1 | 175 | 192 | 130 | 19 | 167 | 176 | 1.59 | 7.45 | 3.44 | 1.77 | 6.06 | 3.27 | 1.94 | 4.22 | 1.62 | 3.14 | 2.02 | 4 | 1.55 | 6.75 | LC50 (50% lethal concentration) [9]: 9.21 µM; CC50 [11]: 7.94 µM; TGI [12]: 3.24 µM
3 | Cc1ccc(-c2nc3nc(-c4ccccc4)nc(N4CCNCC4)c3o2)cc1 | 166 | 179 | 151 | 172 | 168 | 187 | 0.33 | 5.74 | 1.45 | 0.26 | 2.61 | 0.67 | 2.02 | 4.22 | 1.72 | 3.2 | 0.35 | 1.51 | 0.29 | 4.84 | LC50 (concentration giving 50% net cell kill) [10]: 5.99 µM; CC50 [11]: 6.33 µM; TGI [12]: 1.18 µM
4 | Cc1ccc(-c2nc(N3CCNCC3)c3oc(-c4ccccc4)nc3n2)cc1 | 175 | 179 | 72 | 15 | 158 | 131 | 1.85 | 7.6 | 3.75 | 1.62 | 5.77 | 3.06 | 2.53 | 7.69 | 13.8 | 31.6 | 1.81 | 3.83 | 1.81 | 7.98 | LC50 (50% lethal concentration) [9]: > 100 µM; LC50 (concentration giving 50% net cell kill) [10]: 72.7 µM; CC50 [11]: 8.07 µM; TGI [12]: 3.8 µM
5 | Cc1ccc(-c2nc3nc(-c4ccc(Br)cc4)nc(N4CCCNCC4)c3o2)cc1 | 176 | 157 | 130 | 1 | 108 | 165 | 1.78 | 6.91 | 3.51 | 1.93 | 8.5 | 4.05 | 17.2 | 37.1 | 16 | 34.6 | 3.06 | 13.9 | 3.98 | 52.5 | LC50 (50% lethal concentration) [9]: 80.2 µM; LC50 (concentration giving 50% net cell kill) [10]: 75 µM; CC50 [11]: 65.5 µM; TGI [12]: 15.9 µM
6 | c1ccc(-c2nc(N3CCNCC3)c3nc(-c4ccccc4)oc3n2)cc1 | 169 | 181 | 11 | 3 | 157 | 137 | 1.7 | 7.54 | 3.58 | 1.67 | 6.13 | 3.2 | 1.87 | 4.11 | 1.67 | 3.24 | 1.94 | 4.19 | 1.93 | 6.94 | LC50 (50% lethal concentration) [9]: 9.05 µM; LC50 (concentration giving 50% net cell kill) [10]: 6.27 µM; TGI [12]: 3.66 µM
7 | Cc1ccc(-c2nc3nc(-c4ccc(F)cc4)nc(N4CCNCC4)c3o2)cc1 | 174 | 129 | 106 | 1 | 127 | 46 | 1.66 | 7.4 | 3.51 | 1.86 | 7.09 | 3.63 | 2.06 | 5.12 | 13.6 | 30.1 | 2.3 | 6.92 | 1.74 | 6.56 | LC50 (50% lethal concentration) [9]: 37 µM; LC50 (concentration giving 50% net cell kill) [10]: 66.8 µM; CC50 [11]: > 100 µM; TGI [12]: 3.38 µM
8 | Cc1ccc(-c2nc3nc(-c4ccc(Cl)cc4)nc(N4CCCNCC4)c3o2)cc1 | 179 | 176 | 151 | 1 | 136 | 154 | 1.7 | 6.75 | 3.39 | 1.87 | 6.21 | 3.37 | 1.93 | 4.17 | 1.9 | 3.61 | 1.94 | 4.14 | 1.78 | 6.59 | LC50 (50% lethal concentration) [9]: 9.02 µM; LC50 (concentration giving 50% net cell kill) [10]: 6.86 µM; CC50 [11]: 8.84 µM; TGI [12]: 3.42 µM
9 | Cc1ccc(-c2nc(N3CCNCC3)c3oc(-c4ccc(C)cc4)nc3n2)cc1 | 173 | 172 | 1 | 17 | 63 | 133 | 1.72 | 7.86 | 3.68 | 1.74 | 6.81 | 3.44 | 2.27 | 5.83 | 1.71 | 3.32 | 11.4 | 37.4 | 2.13 | 13.5 | LC50 (50% lethal concentration) [9]: > 100 µM; LC50 (concentration giving 50% net cell kill) [10]: 6.48 µM; CC50 [11]: > 100 µM; TGI [12]: 4.77 µM
